Rows were chosen to be rich in hits. Some 1.3% of all compounds tested hit in one or more screens of this group.
CRFR2-BP antag = antagonists of CRF-binding protein/CRF-R2 receptor complex | HEK293 CRF-R2/CRF-BP, CRF-induced calcium fluorescence | inhibition, % at 11.8 µM | 0.59% of 350,000 active;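 active means inhibition of the ligand-induced calcium signal above about 50% at the single tested concentration, limit read from the data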
Tn6 DDE FP = disrupts Tn6 cyclic peptide binding to fibrin D-Dimer-E complex | inhibition, % at 8.3 µM | P02675 | 0.21% of 370,000 active | Fibrin DD(E) TRITC-Tn6 fluorescence polarization displacement | AID 720509;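 active means inhibition above a per-campaign cutoff: mean of compounds within control limits plus 3 SD, cut at about 15% in these data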;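 further: 0% = median of all compound wells on the plate and 100% = blocking peptide control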
Target sequence (P02675 whole entry, looked up): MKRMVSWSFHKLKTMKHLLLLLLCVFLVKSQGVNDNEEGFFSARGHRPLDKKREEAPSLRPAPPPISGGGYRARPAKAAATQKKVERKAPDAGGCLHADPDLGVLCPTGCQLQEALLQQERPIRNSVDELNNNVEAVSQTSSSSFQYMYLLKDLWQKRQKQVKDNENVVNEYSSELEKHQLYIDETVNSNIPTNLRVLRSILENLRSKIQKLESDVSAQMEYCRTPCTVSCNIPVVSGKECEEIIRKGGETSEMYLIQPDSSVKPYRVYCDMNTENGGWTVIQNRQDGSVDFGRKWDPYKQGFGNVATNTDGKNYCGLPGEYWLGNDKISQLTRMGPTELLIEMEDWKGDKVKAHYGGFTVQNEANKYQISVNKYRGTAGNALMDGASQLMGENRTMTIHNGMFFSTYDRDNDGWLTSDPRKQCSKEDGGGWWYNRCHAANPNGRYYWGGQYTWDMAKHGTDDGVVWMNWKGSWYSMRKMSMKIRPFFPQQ
CRFR2-BP ag = agonists of human CRF-binding protein/CRF-R2 receptor complex; 0.46% of 350,000 active; AID 588473; activation, % at 13.2 µM; HEK293 CRF-R2/CRF-BP, calcium dye fluorescence (FLIPR); percent of saturating CRF peptide response;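 active means activation of at least 50%, plus an integration ratio under a set limit after plate pattern correction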;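 further: plate controls were neutral control wells without compound for no effect and CRF at EC100 for full effect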
DDE Tn7 FP inh = inhibitors of Tn7 peptide binding to human fibrin DD(E) | P02675 | FP displacement of FITC-Tn7 peptide from fibrin DD(E); 0% = median of compound wells per plate | inhibition, % at 8.3 µM | 0.13% of 370,000 active;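 active means inhibition above the mean of compounds falling within the control limits plus 3 SD of them, cut at about 14% in these data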;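 further: 0% = plate median of compound wells and 100% = 10 µM Aha-Tn7 peptide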
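assay system = human clot-derived fibrin DD(E) complex | quantity = Fibrin-DD(E) at 2 µM final | timing = 10 min preincubation, 3 h with tracer, room temperature | signal = fluorescence polarization | measure = percent inhibition | benchmarks = high control wells with 10 µM unlabelled Aha-Tn7 peptide (full inhibition) | replicates = singlicate testing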
The depositor's hits bear a star; · = no result given.

SMILES	CRFR2-BP antag	Tn6 DDE FP	CRFR2-BP ag	DDE Tn7 FP inh
CCCCc1cc(O)c(CCCC)c(O)c1	-51	0	100*	9
O=C(C1CCCN(S(=O)(=O)c2ccccc2F)C1)N1CCN(Cc2ccccc2)CC1 (stereo not given)	·	-4	·	-12
Cc1ccc(C2=[N+]([O-])C(C)(C)N(O)C2(C)C)cc1	15	-1	-4	5
CN(c1ccc(C(=O)N2CCN(Cc3ccc4c(c3)OCO4)CC2)cc1)S(=O)(=O)c1ccccc1	68*	-1	-3	-4
O=c1cc(CN2CCN(Cc3ccccc3)CC2)c2cc(O)ccc2o1	85*	12	0	3
CN(Cc1nc(-c2ccccn2)no1)S(=O)(=O)c1ccc(Cl)cc1	-128	0	54*	7
CCCCOc1ccc2c(c1)/C(=C(\C(Cl)=C(Cl)Cl)[N+](=O)[O-])N2	68*	-6	0	1
CSCSC1=C(C#N)C(c2ccccc2Cl)C(C(C)=O)=C(C)N1 (stereo not given)	55*	1	2	1
FC(F)(F)c1cc(-c2ccco2)nc(-n2cnc3ccccc32)n1	-9	0	1	3
Cc1cc(OCC(=O)C(C)(C)C)c2c(C)c(C)c(=O)oc2c1	109*	-6	-1	1
Cc1cccc(NC(=S)Nc2cccc3ccccc23)c1	18	-7	0	-5
O=C(NCc1c(F)cccc1F)C1C2C=CC3(CN(Cc4ccccc4)C(=O)C13)O2 (stereo not given)	·	-1	·	7
CC1=CCC2([N+](=O)[O-])CN(CC(=O)O)CC1([N+](=O)[O-])C2 (stereo not given)	1	7	-2	-3
CC(C)N1CCCCC(NC(=O)c2cccc(C(F)(F)F)c2)C1=O (stereo not given)	·	1	·	0
O=S(=O)(NC1CCCCC1N1CCN(c2ccc(F)cc2)CC1)c1ccc(Cl)cc1 (stereo not given)	-79	·	105*	·
O=C(COc1ccc(F)cc1)N(Cc1cccs1)C1CCS(=O)(=O)C1 (stereo not given)	-62	1	66*	-7
Cc1nn(C)c(C(=O)NC(=S)Nc2ccccc2Br)c1Cl	-73	4	93*	-4
N#Cc1c(NC(=O)Cn2nc(C(F)(F)F)c3c2CCCC3)sc2c1CCC2	8	2	0	-5
CCCCNc1nc(CC)c2c(c1C#N)CCCC2	61*	4	0	0
NC(=O)c1c(NC(=O)c2ccccc2)sc2c1CCN(Cc1ccccc1)C2	-182	-1	178*	-7
CS(=O)(=O)c1ccc(C(=O)CN2C(=O)NC3(CCCc4ccccc43)C2=O)cc1 (stereo not given)	53*	-7	0	0
COc1ccc(C#Cc2c(-c3ccccc3)n(-c3ccccc3)c3ccc(CO)cc23)cc1	118*	-4	2	-6
COc1ccc(S[C@]2(C(=O)N(C)C)CC(=O)N(c3ccsc3)[C@@H]2c2ccc(OC)cc2)cc1	·	5	·	-5
O=C(Nc1nc(-c2ccccc2)cs1)c1ccc2c(c1)S(=O)(=O)c1ccccc1C2=O	86*	-1	0	-5
COc1ccc(CN2C(=O)N3Cc4ccc(C)cc4C3CS2(=O)=O)cc1 (stereo not given)	·	-1	·	-12
SMILES	CRFR2-BP antag	Tn6 DDE FP	CRFR2-BP ag	DDE Tn7 FP inh
NCC[C@H](O)C(=O)N[C@@H]1C[C@H](N)[C@@H](O[C@H]2O[C@H](CN)[C@@H](O)[C@H](O)[C@H]2O)[C@H](O)[C@H]1O[C@H]1O[C@H](CO)[C@@H](O)[C@H](N)[C@H]1O	64*	1	-1	2
CC(C)(C)c1cc(C(=O)NNC(=O)Nc2cccc(Cl)c2)n(Cc2ccccc2)n1	51*	3	1	5
O=C(NNC(=S)NC(=O)c1cccc([N+](=O)[O-])c1)c1ccc(Br)cc1	-69	-6	122*	-5
C=CCN1C(C(=O)OC)CN(Cc2cn(Cc3ccc(C)cc3)nn2)CCS1(=O)=O (stereo not given)	·	-3	·	-13
O=C(O)CCNC(=O)OCC1c2ccccc2-c2ccccc21	60*	3	-5	-5
CC1=C(C(=O)OCc2ccccc2)C(/C=C/c2ccccc2)N2C(=O)CCSC2=N1 (stereo not given)	69*	-5	3	-3
CCN(C[C@H]1N[C@@](C)(C(=O)OC)[C@H]2C(=O)N(Cc3ccccc3)C(=O)[C@@H]12)C(=O)C1CCCCC1	-3	6	1	1
O=C(OCc1cn([C@@H]2CN(C(=O)C3CCCCC3)[C@@H](c3ccccc3)C[C@H]2O)nn1)c1ccccc1	-4	0	0	6
O=[N+]([O-])c1cccc(/C=N/Nc2nc(NCc3ccccc3)nc(N3CCOCC3)n2)c1O	-4	-2	69*	-4
COc1cccc(/C=N/Nc2nc(-c3cccnc3)nc3ccccc23)c1	0	3	1	-3
CC(C)(C)C(=O)NCc1ccc(C(=O)CN2C(=O)NC3(CCCC3)C2=O)s1	3	3	0	6
CCN(CC)C(=O)c1ccc(/C=C/c2c[nH]c3ccccc23)[n+](C)c1	-15	-7	54*	-41
CC(=O)Nc1ccc(S(=O)(=O)N2CCC(c3nc4ccccc4[nH]3)CC2)cc1	-4	4	0	-5
COC(=O)c1cc(C#N)c(N(C)Cc2ccccc2)nc1C	62*	-5	3	-1
CC[n+]1c(/C=C/N(C)c2ccccc2)oc2ccc(Cl)cc21	15	-2	2	6
COc1ccc(-c2c(C#Cc3ccc(N(C)C)cc3)c3ccccc3n2C)cc1	7	10	-2	3
Cc1cccc(NC(=S)NCc2ccccn2)c1	1	12	-1	2
CCOC(=O)N1CCN(C(=O)C[C@@H]2C(=O)N(Cc3ccc(OC)cc3)/C3=C/CCCCC[C@@]32C(=O)OCC)CC1	·	4	·	-3
Cc1ccc(C)c(NC(=O)C2CCCN2S(=O)(=O)c2cccc3cccnc23)c1 (stereo not given)	·	1	·	5
O=C(COC(=O)Cc1cccs1)Nc1ccc(OC(F)(F)F)cc1	4	88*	-3	6
Cc1cccc(NC(=O)C2CC2c2ccccc2)c1C (stereo not given)	-13	8	70*	3
CC(=O)c1cc(C#N)c(NCc2cc(-c3ccccc3)no2)nc1C	-6	-2	1	1
C/C=C/C=C/C(=O)N1C[C@H](C)N(C)C[C@H]1C	·	9	·	5
Cc1ccc(NC(=O)C2CCCN2C(=O)c2cccs2)cc1C (stereo not given)	54*	-4	-1	3
COc1ccc(OC)c(N2C(N)=NC(N)=NC23CCCC3)c1	-6	7	-2	-1
COC(=O)[C@]12C[C@H](CC(=O)NCc3ccccc3)C(=O)N(CCc3ccc(OC)c(OC)c3)C1=C[C@H](COCc1ccccc1)O[C@@H]2C	·	5	·	8
O=C(Cc1n[nH]c(=O)c2ccccc12)OCC(=O)c1ccccc1	3	-1	-1	-7
CC(COc1ccc(Br)cc1)CN1CCC(C(O)(c2ccccc2)c2ccccc2)CC1 (stereo not given)	·	3	·	-8
CC1(c2ccc(OC(F)F)cc2)NC(=O)N(CC(=O)Nc2cccc(F)c2)C1=O (stereo not given)	-82	3	136*	2
O=C1N=c2ccccc2=C1c1sc(=S)n(-c2ccc(O)cc2)c1O	-1	2	-1	3
